Test results: ChEMBL document CHEMBL1142233, “Treatment of diabetes and atherosclerosis by inhibiting fatty-acid-binding protein aP2” (2007)
The source made the active and inactive calls. The calls are words filed in the database; no cut-off is given here.

Key:
Macrophage [1] = test: Decrease in MCP1 production in mouse aP2+/+ macrophage cells after 24 hrs; format: functional, cell-based
Outline: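 Immortalized mouse macrophage lines (aP2−/−R re-expressing aP2) kept 24 h in RPMI plus 5% LPDS with inhibitor 0–25 μM in DMSO. MCP-1 in supernatant measured by ELISA and expressed relative to inhibitor-free cells of each line. At least triplicate.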

Mus musculus [2] = test: Inhibition of aP2 in 5-week old apoE -/- C57BL/6J mouse fed on western diet and 15 mg/kg/day, po drug simultaneously in early intervention study assessed as reduction of atherosclerotic lesion in en face aorta relative to control; format: functional; design: scale not given: the % may be the effect or the level left
Outline: (§1)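 Male Apoe⁻/⁻ C57BL/6J mice were fed a western diet (21% fat, 0.21% cholesterol) from 4–5 weeks of age. They were gavaged for 6 weeks with 15 mg kg⁻¹ d⁻¹ in vehicle (10% 1-methyl-2-pyrrolidone, 5% cremophor EL with ethanol, in water), starting at 5 weeks (early) or 12 weeks (late). Perfusion-fixed, pinned-out aortas were stained with Sudan IV and lesion area was quantified.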

Mus musculus [3] = test: Inhibition of aP2 in 5-week old apoE-/- C57BL/6J mouse fed on western diet and administered with 15 mg/kg/day, po drug at 12 week in late intervention study assessed as reduction of atherosclerotic lesion in en face aorta relative to control; format: functional; design: scale not given: the % may be the effect or the level left; outline: as §1
Mus musculus [4] = test: Effect on cholesterol level in 5-week old apoE -/- C57BL/6J mouse fed on western diet and 15 mg/kg/day, po drug simultaneously in 5-11 week early intervention study; format: functional
Outline: (§2)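 Male Apoe−/− mice on western diet (21% fat, 0.21% cholesterol) from 4–5 weeks of age. Oral gavage for 6 weeks from age 5 or 12 weeks; vehicle 10% 1-methyl-2-pyrrolidone, 5% cremophor EL with ethanol in water. Blood taken after 6 h fast before and after treatment. Glucose by meter; insulin by ELISA; lipids and glycerol colorimetric.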

Mus musculus [5] = test: Effect on triglyceride level in 5-week old apoE-/- C57BL/6J mouse fed on western diet and 15 mg/kg/day, po drug simultaneously in 5-11 week early intervention study; format: functional; outline: as §2
Mus musculus [6] = test: Effect on free fatty acid level in 5-week old apoE-/- C57BL/6J mouse fed on western diet and 15 mg/kg/day, po drug simultaneously in 5-11 week early intervention study; format: functional; outline: as §2
[7] = Reduction of Mcp1 expression mouse aP2-/-R macrophage cells (re-expression of aP2) relative to control; format: functional, cell-based
Outline: (§3)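 Mouse aP2⁺/⁺ and aP2-reconstituted aP2⁻/⁻ macrophage lines were grown in RPMI with FBS or 5% LPDS, with inhibitor in DMSO or vehicle. Mcp-1, Il1β, Il6 and Tnf mRNA were measured by SYBR Green qRT-PCR (annealing at 58 °C, 50 cycles), normalized to 18s rRNA and then to untreated cells. Mean ± s.e.m.; at least triplicate.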

Mus musculus [8] = test: Reduction of total liver triglyceride level in ob/ob mouse at 40 mg/kg/day, po; format: functional, organism-based
Outline: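 Male ob/ob mice were gavaged with 40 mg kg⁻¹ d⁻¹ or vehicle for 6 weeks from 8 weeks of age, n = 6 per group. Total liver lipids were extracted by the Bligh–Dyer method and triglyceride content was determined.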

Mus musculus [9] = test: Decrease in Fasn expression in liver of ob/ob mouse at 40 mg/kg/day, po; format: functional, organism-based
Outline: (§4)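 Liver from male ob/ob mice gavaged daily for 6 weeks from 8 weeks of age, n = 6 per group. mRNA measured by SYBR Green real-time PCR: 95 °C 4 min, then 50 cycles of 95 °C 15 s, 58 °C 30 s, 72 °C 30 s. Normalized to 18s rRNA.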

Mus musculus [10] = test: Decrease in Acaca expression in liver of ob/ob mouse at 40 mg/kg/day, po; format: functional, organism-based; outline: as §4
Mus musculus [11] = test: Inhibition of JNK1 activity in ob/ob mouse liver at 40 mg/kg/day, po relative to control; format: functional, organism-based
Outline: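 Liver lysates (500–1,000 μg protein) from ob/ob mice gavaged at 40 mg kg⁻¹ d⁻¹ were immunoprecipitated with JNK1 antibody. The beads were incubated with 10 μCi ³²P-γATP, 10 μM ATP and 5 μg c-jun fusion protein in Hepes pH 7.4/MgCl₂ buffer at 30 °C for 20 min. The reaction was stopped with Laemmli buffer and quantified.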

[12] = Reduction of TNF expression in mouse aP2+/+ macrophage cells relative to control; format: functional, cell-based; outline: as §3
Mus musculus [13] = organism: Mus musculus; test: Decrease in glucose level in wild type mouse fed on high fat diet after 4 weeks by glucose tolerance test relative to control; format: functional, organism-based
Outline: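 Wild-type C57BL/6J mice on 60% fat diet from 4 weeks of age, gavaged with 40 mg kg⁻¹ d⁻¹ or vehicle for 4 weeks starting at 20 weeks of age. Glucose tolerance tested with 1.5 g kg⁻¹ intraperitoneal glucose after an overnight fast.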

Mus musculus [14] = test: Effect on glucose level in 5-week old apoE-/- C57BL/6J mouse fed on western diet and administered with 15 mg/kg/day, po drug at 12 week in 12-18 week late intervention study; format: functional; outline: as §2
Mus musculus [15] = test: Effect on glycerol level in 5-week old apoE-/- C57BL/6J mouse fed on western diet and administered with 15 mg/kg/day, po drug at 12 week in 12-18 week late intervention study; format: functional; outline: as §2
[16] = biological target: Apolipoprotein A-I (Homo sapiens) (UniProt P02647); test: Increase in APOA1-mediated cholesterol in human THP1 cells at 25 uM relative to control; format: cell-based; details: THP-1
Outline: (§5)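 Macrophages loaded 24 h in RPMI with 5% LPDS, 1 μCi ml⁻¹ ³H-cholesterol and 50 μg ml⁻¹ acLDL, ± 25 μM inhibitor. Equilibrated 24 h in 0.2% fatty-acid-free BSA ± inhibitor, then 4 h ± APOA1 20 μg ml⁻¹. Efflux = medium ³H as % of total, per mg protein; mouse lines normalized to untreated aP2+/+.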

Macrophage [17] = test: Increase in cholesterol efflux in mouse aP2-/-R macrophage cells (re-expression of aP2) at 25 uM relative to control; format: functional, cell-based; outline: as §5
Macrophage [18] = test: Increase in cholesterol efflux in mouse aP2-/- macrophage cells at 25 uM relative to control; format: functional, cell-based; outline: as §5
Mus musculus [19] = test: Decrease in Cd68 expression in ob/ob mouse adipose tissue at 40 mg/kg/day, po; format: functional, organism-based
Mus musculus [20] = test: Decrease in Mcp1 expression in ob/ob mouse adipose tissue at 40 mg/kg/day, po; format: functional, organism-based
Mus musculus [21] = test: Decrease in IL1-beta expression in ob/ob mouse adipose tissue at 40 mg/kg/day, po; format: functional, organism-based
Mus musculus [22] = test: Decrease in TNF expression in ob/ob mouse adipose tissue at 40 mg/kg/day, po; format: functional, organism-based
Mus musculus [23] = test: Decrease in blood glucose level in fasted ob/ob mouse at 40 mg/kg/day, po after 6 weeks; format: functional, organism-based
Outline: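 Male ob/ob mice given oral gavage daily for 6 weeks from 8 weeks old, n = 6 per group. Blood taken after 6 h fast before and after treatment; fed glucose taken at week 2. Glucose by meter on 3 μl whole blood, insulin by ultrasensitive ELISA, cholesterol, FFA and glycerol by colorimetric microplate assays.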

THP-1 = test: Decrease in MCP1 production in human THP1 cells expressing aP2 after 24 hrs; format: functional, cell-based
Outline: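 THP-1 monocytes differentiated with 100 nM PMA for 24 h. Incubated 24 h in RPMI with 5% lipoprotein-deficient serum with inhibitor 0–25 μM in DMSO. Supernatant MCP-1 measured by ELISA and normalized to cellular protein. At least triplicate.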

Chain of Apolipoprotein A-I (Homo sapiens) (P02647 whole entry): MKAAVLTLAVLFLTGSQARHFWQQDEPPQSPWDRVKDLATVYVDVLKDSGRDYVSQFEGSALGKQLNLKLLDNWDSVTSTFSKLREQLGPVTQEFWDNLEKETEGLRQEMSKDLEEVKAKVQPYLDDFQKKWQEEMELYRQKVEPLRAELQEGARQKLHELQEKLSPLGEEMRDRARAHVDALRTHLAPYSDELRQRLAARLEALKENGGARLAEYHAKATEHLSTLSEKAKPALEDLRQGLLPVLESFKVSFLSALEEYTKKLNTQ

CCc1c(-c2ccccc2)c(-c2ccccc2)nn1-c1ccccc1-c1cccc(OCC(=O)O)c1
Activity (Macrophage [1]): Active
Activity (Mus musculus [2]): 52.6%
Activity (Mus musculus [3]): 51%
Activity (Mus musculus [4]): 1465.3 mg/dL
Activity (Mus musculus [5]): 213.6 mg/dL
Activity (Mus musculus [6]): 2 mM
Activity [7]: Active
Activity (Mus musculus [8]): Active
Activity (Mus musculus [9]): Active
Activity (Mus musculus [10]): Active
Activity (Mus musculus [11]): Active
Activity [12]: Active
Activity (Mus musculus [13]): Active
Activity (Mus musculus [14]): 147.2 mg/dL
Activity (Mus musculus [15]): 3.55 mM
Activity [16]: Active
Activity (Macrophage [17]): Active
Activity (Macrophage [18]): inactive
Activity (Mus musculus [19]): Active
Activity (Mus musculus [20]): Active
Activity (Mus musculus [21]): Active
Activity (Mus musculus [22]): Active
Activity (Mus musculus [23]): Active
Activity (THP-1): Dose-dependent effect
